Results: ChEMBL document CHEMBL1157011, “8-Sulfonyl-substituted tetrahydro-1H-pyrido[4,3-b]indoles as 5-HT6 receptor antagonists” (Eur J Med Chem, 2010)
pIC50, pKi: −log10 of the molar value. Blank lines part the entries; values can stand above or below the molecule they belong to. Calls of active or inactive are those of the source. The calls are words filed in the database; no cut-off is given here.

Tests used:
[1] = target: T1, 5-hydroxytryptamine receptor 6 (Homo sapiens, UniProt P50406); test: Antagonist activity at human recombinant 5HT6 receptor expressed in HEK293 cells assessed as inhibition of serotonin-induced cAMP production by LANCE assay; type: functional, cell-based; conditions: for pIC50: read-out: IC50
Method in brief: (§1)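 HEK-293 cells with a tetracycline-inducible (T-Rex) human 5-HT6 receptor, grown in DMEM/10% FBS with blasticidin S and zeocin and induced with tetracycline the day before. Medium was swapped for HBSS with 1 mM MgCl2, 1 mM CaCl2, IBMX and 5 mM HEPES, pH 7.4. Compounds (0.1% DMSO) were added 15 min at RT, then 10 nM serotonin for 30 min. cAMP read by LANCE; 2 independent experiments in duplicate.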

[2] = target: T1, 5-hydroxytryptamine receptor 6; test: Antagonist activity at human recombinant 5HT6 receptor expressed in HEK293 cells assessed as inhibition of serotonin-induced cAMP production by LANCE assay relative to serotonin; type: functional, cell-based; method in brief: as §1
[3] = target: T2, Alpha-1D adrenergic receptor (Homo sapiens) (UniProt P25100); test: Binding affinity to adrenergic Alpha-1D receptor at 10 uM by radioligand displacement assay
T2 sequence (whole entry): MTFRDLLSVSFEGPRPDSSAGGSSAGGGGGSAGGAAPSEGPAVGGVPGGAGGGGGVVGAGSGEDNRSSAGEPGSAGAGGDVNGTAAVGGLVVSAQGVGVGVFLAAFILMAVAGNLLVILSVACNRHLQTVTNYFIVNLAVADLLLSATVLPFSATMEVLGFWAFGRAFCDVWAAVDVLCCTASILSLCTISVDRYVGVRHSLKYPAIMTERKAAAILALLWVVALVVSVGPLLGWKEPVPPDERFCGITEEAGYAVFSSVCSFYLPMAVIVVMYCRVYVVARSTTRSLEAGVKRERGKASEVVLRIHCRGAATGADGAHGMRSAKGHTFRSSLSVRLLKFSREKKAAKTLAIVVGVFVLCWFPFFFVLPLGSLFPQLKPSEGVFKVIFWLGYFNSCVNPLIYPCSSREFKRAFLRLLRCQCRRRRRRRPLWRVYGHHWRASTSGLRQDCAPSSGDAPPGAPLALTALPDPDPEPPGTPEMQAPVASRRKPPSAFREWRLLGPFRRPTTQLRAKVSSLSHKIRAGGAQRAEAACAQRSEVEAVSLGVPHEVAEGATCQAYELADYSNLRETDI
Method in brief: (§2)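 Target specificity panel: single-concentration competitive displacement of each target's radioligand, with compound at 1 µM or 10 µM as stated per line. Run by an outside contract lab under its internal protocols; mean ± SE, n = 2.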

[4] = target: Sodium-dependent noradrenaline transporter (Homo sapiens) (UniProt P23975); test: Binding affinity to norepinephrine transporter at 10 uM by radioligand displacement assay; method in brief: as §2
[5] = target: T3, Alpha-1B adrenergic receptor (Homo sapiens) (UniProt P35368); test: Binding affinity to adrenergic Alpha-1B receptor at 10 uM by radioligand displacement assay; method in brief: as §2
T3 sequence (whole entry): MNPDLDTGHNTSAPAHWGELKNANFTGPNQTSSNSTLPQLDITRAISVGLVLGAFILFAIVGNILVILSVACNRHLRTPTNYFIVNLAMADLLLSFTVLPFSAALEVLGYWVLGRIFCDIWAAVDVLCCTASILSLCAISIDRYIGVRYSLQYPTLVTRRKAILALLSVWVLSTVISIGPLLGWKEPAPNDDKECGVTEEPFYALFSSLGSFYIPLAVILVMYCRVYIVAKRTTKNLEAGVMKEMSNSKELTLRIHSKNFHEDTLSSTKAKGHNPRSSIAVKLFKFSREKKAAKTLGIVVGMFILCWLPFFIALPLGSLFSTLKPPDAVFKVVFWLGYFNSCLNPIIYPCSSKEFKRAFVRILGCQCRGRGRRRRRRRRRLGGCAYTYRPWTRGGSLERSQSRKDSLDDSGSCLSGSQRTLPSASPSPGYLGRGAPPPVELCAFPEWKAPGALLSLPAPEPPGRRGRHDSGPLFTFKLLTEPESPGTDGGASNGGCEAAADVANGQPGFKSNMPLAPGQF

[6] = target: T4, Alpha-1A adrenergic receptor (Homo sapiens) (UniProt P35348); test: Binding affinity to adrenergic alpha1A receptor at 10 uM by radioligand displacement assay; method in brief: as §2
T4 sequence (whole entry): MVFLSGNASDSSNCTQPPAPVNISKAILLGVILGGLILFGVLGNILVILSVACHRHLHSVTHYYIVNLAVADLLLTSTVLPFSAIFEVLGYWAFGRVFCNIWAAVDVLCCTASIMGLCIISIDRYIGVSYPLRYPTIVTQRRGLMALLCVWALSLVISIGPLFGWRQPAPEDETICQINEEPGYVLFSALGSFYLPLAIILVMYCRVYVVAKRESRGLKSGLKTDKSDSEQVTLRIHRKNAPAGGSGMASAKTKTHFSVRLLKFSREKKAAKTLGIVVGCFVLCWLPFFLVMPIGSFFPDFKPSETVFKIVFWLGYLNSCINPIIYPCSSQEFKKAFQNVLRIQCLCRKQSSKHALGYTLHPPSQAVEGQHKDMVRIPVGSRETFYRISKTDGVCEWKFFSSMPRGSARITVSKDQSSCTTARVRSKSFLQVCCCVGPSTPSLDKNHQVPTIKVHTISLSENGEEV

[7] = target: T5, Alpha-2A adrenergic receptor (Homo sapiens) (UniProt P08913); test: Binding affinity to adrenergic alpha2A receptor at 10 uM by radioligand displacement assay; method in brief: as §2
T5 sequence (whole entry): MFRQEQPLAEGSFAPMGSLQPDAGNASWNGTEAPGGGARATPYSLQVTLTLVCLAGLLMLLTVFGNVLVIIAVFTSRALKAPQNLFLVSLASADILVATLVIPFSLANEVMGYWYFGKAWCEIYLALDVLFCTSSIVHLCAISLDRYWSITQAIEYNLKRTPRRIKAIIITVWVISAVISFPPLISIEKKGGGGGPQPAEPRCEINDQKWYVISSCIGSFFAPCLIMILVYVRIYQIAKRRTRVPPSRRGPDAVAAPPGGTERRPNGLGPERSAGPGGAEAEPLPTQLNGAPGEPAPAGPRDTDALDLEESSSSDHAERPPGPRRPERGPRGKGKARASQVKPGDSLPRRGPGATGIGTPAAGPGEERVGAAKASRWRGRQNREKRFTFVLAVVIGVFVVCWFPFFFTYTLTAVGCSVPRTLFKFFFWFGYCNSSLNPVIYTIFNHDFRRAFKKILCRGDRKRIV

[8] = target: Sigma non-opioid intracellular receptor 1 (Homo sapiens) (UniProt Q99720); test: Binding affinity to sigma 1 receptor at 10 uM by radioligand displacement assay; method in brief: as §2
[9] = target: D(3) dopamine receptor (Homo sapiens) (UniProt P35462); test: Binding affinity to dopamine D3 receptor at 10 uM by radioligand displacement assay; method in brief: as §2
[10] = target: T1, 5-hydroxytryptamine receptor 6; test: Binding affinity to human recombinant 5HT6 receptor by radioligand displacement assay
Method in brief: (§3)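 Competitive displacement of the corresponding radioligand, run by an outside contract lab under its internal protocols. Data from one representative experiment in duplicate.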

[11] = target: Sodium-dependent dopamine transporter (Homo sapiens) (UniProt Q01959); test: Binding affinity to dopamine transporter at 10 uM by radioligand displacement assay; method in brief: as §2
[12] = target: T4, Alpha-1A adrenergic receptor (Homo sapiens); test: Binding affinity to adrenergic alpha1A receptor at 1 uM by radioligand displacement assay; method in brief: as §2
[13] = target: T6, 5-hydroxytryptamine receptor 7 (Homo sapiens, UniProt P34969); test: Binding affinity to 5HT7 receptor at 1 uM by radioligand displacement assay; method in brief: as §2
[14] = target: T7, 5-hydroxytryptamine receptor 2C (Homo sapiens, UniProt P28335); test: (§4) Binding affinity to 5HT2C receptor by radioligand displacement assay; method in brief: as §3
T7 sequence (P28335 whole entry): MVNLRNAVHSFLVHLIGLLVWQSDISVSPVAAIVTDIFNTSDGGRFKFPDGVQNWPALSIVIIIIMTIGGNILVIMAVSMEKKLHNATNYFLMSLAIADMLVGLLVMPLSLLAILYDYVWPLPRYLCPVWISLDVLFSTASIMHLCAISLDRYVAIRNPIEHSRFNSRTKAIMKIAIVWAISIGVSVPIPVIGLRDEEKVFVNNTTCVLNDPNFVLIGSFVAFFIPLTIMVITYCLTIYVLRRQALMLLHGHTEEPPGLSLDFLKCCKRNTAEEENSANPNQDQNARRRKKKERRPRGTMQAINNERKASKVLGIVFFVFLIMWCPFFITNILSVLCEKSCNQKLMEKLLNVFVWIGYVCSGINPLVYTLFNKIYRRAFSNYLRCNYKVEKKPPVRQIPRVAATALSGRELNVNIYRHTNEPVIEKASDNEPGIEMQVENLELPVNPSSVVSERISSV

[15] = target: T8, 5-hydroxytryptamine receptor 2C (Homo sapiens) (UniProt P28335); test: as §4; method in brief: as §3
T8 sequence (whole entry): T7 sequence (P28335 whole entry)

[16] = target: 5-hydroxytryptamine receptor 2B (Homo sapiens) (UniProt P41595); test: Binding affinity to 5HT2B receptor at 1 uM by radioligand displacement assay; method in brief: as §2
[17] = target: T2, Alpha-1D adrenergic receptor (Homo sapiens); test: Binding affinity to adrenergic Alpha-1D receptor at 1 uM by radioligand displacement assay; method in brief: as §2
[18] = target: Sigma non-opioid intracellular receptor 1 (Homo sapiens) (UniProt Q99720); test: Binding affinity to sigma 1 receptor at 1 uM by radioligand displacement assay; method in brief: as §2
[19] = Binding affinity to L-type calcium channel at 1 uM by radioligand displacement assay; method in brief: as §2
[20] = target: T3, Alpha-1B adrenergic receptor (Homo sapiens); test: Binding affinity to adrenergic Alpha-1B receptor at 1 uM by radioligand displacement assay; method in brief: as §2
[21] = target: D(3) dopamine receptor (Homo sapiens) (UniProt P35462); test: Binding affinity to dopamine D3 receptor at 1 uM by radioligand displacement assay; method in brief: as §2
[22] = target: T5, Alpha-2A adrenergic receptor (Homo sapiens); test: Binding affinity to adrenergic alpha2A receptor at 1 uM by radioligand displacement assay; method in brief: as §2
[23] = Binding affinity to glycine transporter at 1 uM by radioligand displacement assay; method in brief: as §2
[24] = target: Sodium-dependent noradrenaline transporter (Homo sapiens) (UniProt P23975); test: Binding affinity to norepinephrine transporter at 1 uM by radioligand displacement assay; method in brief: as §2
[25] = target: 5-hydroxytryptamine receptor 2A (Homo sapiens) (UniProt P28223); test: Binding affinity to 5HT2A receptor at 1 uM by radioligand displacement assay; method in brief: as §2
[26] = target: T8, 5-hydroxytryptamine receptor 2C (Homo sapiens); test: Binding affinity to 5HT2C receptor at 1 uM by radioligand displacement assay; method in brief: as §2
[27] = target: T1, 5-hydroxytryptamine receptor 6; test: Binding affinity to human recombinant 5HT6 receptor at 1 uM by radioligand displacement assay; method in brief: as §2
[28] = target: T9, 5-hydroxytryptamine receptor 1A (Homo sapiens, UniProt P08908); test: Binding affinity to 5HT1A receptor by radioligand displacement assay
T9 sequence (P08908 whole entry): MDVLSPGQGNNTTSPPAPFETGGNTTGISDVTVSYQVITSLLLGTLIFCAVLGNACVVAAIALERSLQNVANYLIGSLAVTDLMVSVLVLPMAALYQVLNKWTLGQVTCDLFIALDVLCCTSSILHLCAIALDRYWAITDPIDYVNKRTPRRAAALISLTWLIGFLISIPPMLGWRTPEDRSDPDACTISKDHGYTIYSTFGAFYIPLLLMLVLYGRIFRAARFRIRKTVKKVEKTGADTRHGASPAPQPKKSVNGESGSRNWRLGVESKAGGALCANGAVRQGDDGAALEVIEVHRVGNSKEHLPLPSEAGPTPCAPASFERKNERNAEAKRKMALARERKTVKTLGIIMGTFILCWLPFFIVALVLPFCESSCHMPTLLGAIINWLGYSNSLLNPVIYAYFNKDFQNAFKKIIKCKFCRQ

[29] = target: T6, 5-hydroxytryptamine receptor 7; test: Binding affinity to 5HT7 receptor by radioligand displacement assay; method in brief: as §3

T6 sequence (P34969 whole entry): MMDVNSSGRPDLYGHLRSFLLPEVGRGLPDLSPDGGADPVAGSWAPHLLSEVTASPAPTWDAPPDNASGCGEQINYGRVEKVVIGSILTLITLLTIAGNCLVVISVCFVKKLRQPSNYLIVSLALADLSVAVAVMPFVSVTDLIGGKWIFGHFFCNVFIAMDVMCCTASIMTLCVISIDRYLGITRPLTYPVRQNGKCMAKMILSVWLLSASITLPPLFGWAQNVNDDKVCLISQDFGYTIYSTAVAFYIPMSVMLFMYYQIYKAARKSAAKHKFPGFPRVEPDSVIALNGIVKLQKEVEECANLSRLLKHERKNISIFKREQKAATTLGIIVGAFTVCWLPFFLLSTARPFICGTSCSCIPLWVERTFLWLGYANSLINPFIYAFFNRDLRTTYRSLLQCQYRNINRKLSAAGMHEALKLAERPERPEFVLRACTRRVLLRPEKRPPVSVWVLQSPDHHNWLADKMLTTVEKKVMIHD
T1 sequence (P50406 whole entry): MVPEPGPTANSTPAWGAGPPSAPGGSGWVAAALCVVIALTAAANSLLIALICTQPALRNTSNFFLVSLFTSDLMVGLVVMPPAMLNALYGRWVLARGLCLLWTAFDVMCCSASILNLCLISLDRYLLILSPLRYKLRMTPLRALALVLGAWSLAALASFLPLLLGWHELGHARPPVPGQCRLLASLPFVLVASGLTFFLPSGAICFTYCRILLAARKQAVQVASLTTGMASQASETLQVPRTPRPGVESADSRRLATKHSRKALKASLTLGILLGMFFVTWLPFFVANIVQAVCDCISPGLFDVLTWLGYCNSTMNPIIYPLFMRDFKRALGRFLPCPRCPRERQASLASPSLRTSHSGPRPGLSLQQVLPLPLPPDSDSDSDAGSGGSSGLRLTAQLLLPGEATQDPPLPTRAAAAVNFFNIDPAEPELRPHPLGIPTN
Sigma non-opioid intracellular receptor 1 (Homo sapiens), sequence (Q99720 whole entry): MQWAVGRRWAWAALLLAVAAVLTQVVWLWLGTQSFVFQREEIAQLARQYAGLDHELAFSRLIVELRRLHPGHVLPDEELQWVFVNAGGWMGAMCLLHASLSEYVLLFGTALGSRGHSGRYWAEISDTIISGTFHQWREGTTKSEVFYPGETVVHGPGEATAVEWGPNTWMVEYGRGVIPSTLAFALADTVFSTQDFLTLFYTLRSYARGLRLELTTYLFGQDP
Sodium-dependent noradrenaline transporter (Homo sapiens), sequence (P23975 whole entry): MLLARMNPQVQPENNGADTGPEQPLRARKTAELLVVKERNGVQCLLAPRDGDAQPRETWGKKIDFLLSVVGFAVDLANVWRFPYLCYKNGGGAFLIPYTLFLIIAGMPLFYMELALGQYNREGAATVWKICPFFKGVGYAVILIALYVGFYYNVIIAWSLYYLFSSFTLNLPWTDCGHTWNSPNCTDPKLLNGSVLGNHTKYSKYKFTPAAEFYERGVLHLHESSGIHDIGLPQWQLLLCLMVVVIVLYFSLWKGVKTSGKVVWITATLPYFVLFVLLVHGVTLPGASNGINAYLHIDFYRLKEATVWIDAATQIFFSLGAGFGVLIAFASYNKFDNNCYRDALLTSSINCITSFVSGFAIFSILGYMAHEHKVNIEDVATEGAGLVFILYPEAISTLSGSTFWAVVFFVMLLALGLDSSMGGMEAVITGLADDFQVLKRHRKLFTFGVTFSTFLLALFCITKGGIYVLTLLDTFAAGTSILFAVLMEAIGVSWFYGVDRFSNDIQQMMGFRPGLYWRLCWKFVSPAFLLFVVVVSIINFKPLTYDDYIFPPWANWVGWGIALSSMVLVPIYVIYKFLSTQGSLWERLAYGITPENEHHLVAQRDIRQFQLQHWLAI
D(3) dopamine receptor (Homo sapiens), sequence (P35462 whole entry): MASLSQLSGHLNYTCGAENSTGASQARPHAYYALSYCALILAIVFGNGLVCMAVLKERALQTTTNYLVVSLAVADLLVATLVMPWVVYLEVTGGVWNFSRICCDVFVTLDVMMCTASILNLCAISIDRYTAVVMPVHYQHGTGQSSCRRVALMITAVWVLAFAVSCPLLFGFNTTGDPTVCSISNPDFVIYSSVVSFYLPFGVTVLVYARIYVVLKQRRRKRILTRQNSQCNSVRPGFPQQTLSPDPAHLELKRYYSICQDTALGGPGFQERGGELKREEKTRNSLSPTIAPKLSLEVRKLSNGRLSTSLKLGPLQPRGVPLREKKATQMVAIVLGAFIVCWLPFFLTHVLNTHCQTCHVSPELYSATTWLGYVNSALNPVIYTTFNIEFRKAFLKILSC
Sodium-dependent dopamine transporter (Homo sapiens), sequence (Q01959 whole entry): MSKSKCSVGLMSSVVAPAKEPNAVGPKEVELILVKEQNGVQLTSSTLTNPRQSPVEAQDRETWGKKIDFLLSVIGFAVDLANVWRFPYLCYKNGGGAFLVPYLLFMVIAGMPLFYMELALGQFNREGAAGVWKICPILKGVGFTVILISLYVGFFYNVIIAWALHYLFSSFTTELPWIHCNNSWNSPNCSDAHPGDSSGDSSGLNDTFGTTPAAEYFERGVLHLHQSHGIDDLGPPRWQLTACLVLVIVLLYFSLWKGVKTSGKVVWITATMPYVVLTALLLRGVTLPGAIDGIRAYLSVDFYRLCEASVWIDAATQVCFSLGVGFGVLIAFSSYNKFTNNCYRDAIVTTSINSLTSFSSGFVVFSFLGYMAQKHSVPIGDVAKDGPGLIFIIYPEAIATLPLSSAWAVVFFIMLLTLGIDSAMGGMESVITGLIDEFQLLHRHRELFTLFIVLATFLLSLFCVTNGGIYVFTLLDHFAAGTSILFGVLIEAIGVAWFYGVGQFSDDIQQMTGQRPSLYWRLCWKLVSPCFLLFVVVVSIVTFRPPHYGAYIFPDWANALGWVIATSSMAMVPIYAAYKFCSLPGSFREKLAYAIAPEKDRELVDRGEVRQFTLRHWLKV
5-hydroxytryptamine receptor 2B (Homo sapiens), sequence (P41595 whole entry): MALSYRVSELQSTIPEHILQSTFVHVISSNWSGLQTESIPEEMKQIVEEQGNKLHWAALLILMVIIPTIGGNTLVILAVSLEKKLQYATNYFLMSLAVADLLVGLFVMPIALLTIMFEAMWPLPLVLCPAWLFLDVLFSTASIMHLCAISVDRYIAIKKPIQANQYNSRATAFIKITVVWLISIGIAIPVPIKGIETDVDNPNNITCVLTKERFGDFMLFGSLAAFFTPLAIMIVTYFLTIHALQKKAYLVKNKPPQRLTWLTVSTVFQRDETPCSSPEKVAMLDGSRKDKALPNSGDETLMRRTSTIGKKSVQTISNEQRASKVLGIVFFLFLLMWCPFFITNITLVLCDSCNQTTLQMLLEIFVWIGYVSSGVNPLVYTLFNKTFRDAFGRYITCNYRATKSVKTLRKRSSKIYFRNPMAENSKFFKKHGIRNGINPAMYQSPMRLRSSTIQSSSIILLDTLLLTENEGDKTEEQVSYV
5-hydroxytryptamine receptor 2A (Homo sapiens), sequence (P28223 whole entry): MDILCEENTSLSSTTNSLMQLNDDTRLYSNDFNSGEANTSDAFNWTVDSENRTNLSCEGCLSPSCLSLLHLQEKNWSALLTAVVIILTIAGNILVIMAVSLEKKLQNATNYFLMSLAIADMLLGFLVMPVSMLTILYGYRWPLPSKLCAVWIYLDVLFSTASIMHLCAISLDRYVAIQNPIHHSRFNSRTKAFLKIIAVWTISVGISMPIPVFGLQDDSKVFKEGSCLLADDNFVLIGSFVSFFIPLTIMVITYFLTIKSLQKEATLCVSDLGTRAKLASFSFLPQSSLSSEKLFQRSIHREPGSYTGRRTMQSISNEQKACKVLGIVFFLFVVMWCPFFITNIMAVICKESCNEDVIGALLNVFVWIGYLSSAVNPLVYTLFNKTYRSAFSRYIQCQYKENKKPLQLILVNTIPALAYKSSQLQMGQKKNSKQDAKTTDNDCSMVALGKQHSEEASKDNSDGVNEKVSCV

SMILES: CN1CCc2c(c3cc(S(C)(=O)=O)ccc3n2C)C1.Cl
- IC50 ([1]; hek293): Not Active

SMILES: CN1CCc2[nH]c3ccc(S(=O)(=O)c4cccnc4)cc3c2C1
- Imax [2]: 100%
- pIC50 [1]: 5.47

SMILES: CN1CCc2[nH]c3ccc(S(=O)(=O)Nc4cccc(F)c4)cc3c2C1
- Activity [12]: 20%
- Activity [13]: 80%
- pKi [14]: 7.41
- Activity [15]: Dose-dependent effect
- Activity [16]: 80%
- Activity [17]: 29%
- Activity [18]: 60%
- Activity [19]: 27%
- Imax [2]: 100%
- Activity [10]: Dose-dependent effect
- pKi [10]: 8.68
- Activity [20]: 37%
- Activity [21]: 35%
- Activity [22]: 60%
- Activity [23]: 20%
- Activity [24]: 15%
- Activity [25]: 80%
- Activity [26]: 80%
- Activity [27]: 80%
- pKi [28]: 8.15
- Activity [29]: Dose-dependent effect
- pKi [29]: 7.38

Results, then the molecule that gave them:

- Activity [3]: Active
- Activity [4]: Active
- Activity [5]: Active
- Activity [6]: Active
- Activity [7]: Active
- Activity [8]: Active
- Activity [9]: Active
- Imax [2]: 100%
- pKi [10]: 8.24
- Activity [11]: Active
SMILES: CN1CCc2c(c3cc(S(=O)(=O)c4ccccc4)ccc3n2C)C1

- Imax [2]: 100%
- pIC50 [1]: 4.55
SMILES: Cc1ccc(S(=O)(=O)n2c3c(c4cc(S(=O)(=O)c5ccccc5)ccc42)CN(C)CC3)cc1

- Imax [2]: 100%
SMILES: CN1CCc2c(c3cc(S(=O)(=O)c4ccccc4)ccc3n2CCc2ccccn2)C1
